Experimental data as given in paper PMC8364871 (Clinical cancer research : an official journal of the …, 2021).
One block for each compound: values may come before it.

What was measured:
[1] = test system: MCL cell lines; assay: Activity in MCL cell lines; assay type: cell-based, human
[2] = molecular target: T1, SOX11-DNA interaction (Homo sapiens, UniProt P35716); assay: Fluorescence anisotropy; assay type: biochemical; conditions: 20 μM of compound
T1 sequence (P35716 49-117 limits assumed): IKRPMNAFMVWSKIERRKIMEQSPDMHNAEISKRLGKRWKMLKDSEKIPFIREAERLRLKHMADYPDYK
In short: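 Fluorescence anisotropy read at fluorescein excitation/emission wavelengths to follow SOX11–DNA binding in the presence of test compound. Unlabeled DNA served as the competitive positive control. Read-out: percent inhibition of DNA binding.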

[3] = test system: pBTK in JeKo-1, Z-138, Mino and JVM-2; assay: PhosphoFlow pBTK-Y223, all four MCL cell lines; assay type: cell-based, human; conditions: 24 hours; 1 μM and 10 μM Ibrutinib (Figure 5B)
[4] = test system: MCL patients; conditions: cited from earlier work; for duration of response: MCL patients
[5] = test system: DNA (topoisomerase I relaxation of supercoiled plasmid DNA); assay: Topoisomerase-based DNA unwinding assay; assay type: biochemical; conditions: 20 μM
[6] = molecular target: T2, (His)6-SOX11-DBD (Homo sapiens, UniProt P35716); assay: Surface plasmon resonance binding to immobilized SOX11-DBD; conditions: 25 °C
T2 sequence (P35716 49-117 limits assumed): T1 sequence (P35716 49-117 limits assumed)

[7] = test system: SOX11 DBD; conditions: cited from earlier work

inhibition of DNA binding [2]: > 50%
SMILES: Cc1cc2nc3c(=O)[nH]c(=O)nc-3n(C[C@H](O)[C@H](O)[C@H](O)COP(=O)(O)OP(=O)(O)OC[C@H]3O[C@@H](n4cnc5c(N)ncnc54)[C@H](O)[C@@H]3O)c2cc1C [Flavitan]
activity in MCL cell lines [1]: inactivity in MCL cell lines

SMILES: C=CC(=O)N1CCC[C@@H](n2nc(-c3ccc(Oc4ccccc4)cc3)c3c(N)ncnc32)C1 [Ibrutinib]
pBTK level in all four cell lines [3]: reduced pBTK level in all four cell lines | duration of response [4]: 17.5 months | overall response rate ([4]; relapsed MCL patients): 60% | direct DNA binding / interference with DNA unwinding activity of topoisomerase I [5]: do not directly bind DNA

binding affinity to SOX11-DBD (SPR) [6]: displayed expected affinities
SMILES: O=C(O)c1c(O)cccc1CCc1ccc2ccccc2c1 [Sm4]
concentration inhibiting SOX11 DBD [7]: sub-millimolar concentrations

SMILES: CC1(C)CCC(CN2CCN(c3ccc(C(=O)NS(=O)(=O)c4ccc(NCC5CCOCC5)c([N+](=O)[O-])c4)c(Oc4cnc5[nH]ccc5c4)c3)CC2)=C(c2ccc(Cl)cc2)C1 [Venetoclax]
duration of response [4]: 14 months
